# The source made the active and inactive calls. No cut-off for these calls is given here.
# Tests used:
# [1] = tested on: Trichophyton mentagrophytes; test: Antifungal activity against Trichophyton mentagrophytes MF7004 after 20 hrs; format: functional; conditions: MF7004, 20 h
# Method in brief: (§1)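 Broth MIC with cells seeded at 10⁵ cfu/mL and exposed to 2-fold serial compound dilutions in growth medium, 37 °C for 20 h. MIC taken as the minimum inhibitory concentration.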
# [2] = tested on: Candida albicans; test: Antifungal activity against Candida albicans MY1055 after 20 hrs; format: functional; conditions: MY1055, 20 h
# Method in brief: (§2)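 Broth MIC. Cells inoculated at 10⁵ cfu/mL in growth medium with 2-fold serial dilutions of compound. Incubated 20 h at 37 °C. MIC taken as minimum inhibitory concentration. For line 2 the medium held 50% mouse serum.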
# [3] = tested on: Candida parapsilosis; test: Antifungal activity against Candida parapsilosis ATCC 22019 after 20 hrs; format: functional; conditions: Lodderomyces parapsilosis, ATCC 22019, 20 h; method in brief: as §2
# [4] = tested on: Clavispora lusitaniae; test: Antifungal activity against Candida lusitaniae MY1396 after 20 hrs; format: functional; conditions: MY1396, 20 h; method in brief: as §1
# [5] = tested on: Aspergillus fumigatus; test: Antifungal activity against Aspergillus fumigatus MF5568 after 20 hrs; format: functional; conditions: MF5568, 20 h; method in brief: as §1
# [6] = tested on: Aspergillus fumigatus; test: Antifungal activity against Aspergillus fumigatus MF5568 in presence of 50% human serum after 20 hrs; format: functional; conditions: MF5568, 20 h; method in brief: as §1
# [7] = tested on: Candida albicans; test: Antifungal activity against Candida albicans MY1055 in presence of 50% mouse serum after 20 hrs; format: functional; conditions: MY1055, 20 h; method in brief: as §2
# [8] = tested on: Pichia kudriavzevii; test: Antifungal activity against Candida krusei ATCC 6258 after 20 hrs; format: functional; conditions: ATCC 6258, 20 h; method in brief: as §2
# [9] = tested on: Staphylococcus aureus; test: […] activity against Staphylococcus aureus MB2865; format: functional
# [10] = tested on: Nakaseomyces glabratus; test: Antifungal activity against Candida glabrata MY1381 after 20 hrs; format: functional; conditions: MY1381, 20 h; method in brief: as §2
# [11] = tested on: Candida albicans; test: Antifungal activity against Candida albicans MY1055 infected in DBA/2 mouse assessed as mouse mortality at 50 mg/kg, ip twice daily measured after 4 days postinfection; format: functional; conditions: route intraperitoneal
# Method in brief: (§3)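 Mice infected iv via lateral tail vein with C. albicans MY1055 at 2.51 × 10⁴ cfu/mouse. Five DBA/2 mice per group, dosed ip twice daily; compound formulated in 5% DMSO in sterile distilled water. Mortality and general health observed for 4 days after challenge.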
# [12] = tested on: Candida albicans; test: Antifungal activity against Candida albicans MY1055 infected in DBA/2 mouse assessed as reduction in fugal CFU treated mouse twice daily measured after 4 days postinfection; format: functional, organism-based
# Method in brief: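 DBA/2 mice (5 per group) were infected iv via lateral tail vein with 2.51 × 10⁴ cfu/mouse. They were dosed ip twice daily at 100 or 50 mg/kg in 5% DMSO/sterile water. On day 4, kidneys were homogenized in saline, diluted 10-fold serially, plated on SDA and incubated at 35 °C for 30–48 h. Cfu/g kidney were compared with sham-treated controls by paired two-tailed t-test.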
# [13] = tested on: Candida albicans; test: Antifungal activity against Candida albicans MY1055 infected in DBA/2 mouse assessed as mouse mortality at 100 mg/kg, ip twice daily measured after 4 days postinfection; format: functional; conditions: route intraperitoneal; method in brief: as §3
Structure (SMILES),MIC [1],MIC [2],MIC [3],MIC [4],MIC [5],MIC [6],MIC [7],MIC [8],MIC [9],MIC [10],Activity [11],Activity [12],Activity [13]
CC[C@H](C)C[C@H](C)CCCCCCCCC(=O)N[C@H]1C[C@@H](O)[C@@H](NCCN)NC(=O)[C@@H]2[C@@H](O)CCN2C(=O)[C@H]([C@H](O)CCN)NC(=O)[C@H]([C@H](O)[C@@H](O)c2ccc(O)cc2)NC(=O)[C@@H]2C[C@@H](O)CN2C(=O)[C@H]([C@@H](C)O)NC1=O [CASPOFUNGIN],32 µg/mL,0.5 µg/mL,0.5 µg/mL,< 0.03 µg/mL,32 µg/mL,32 µg/mL,0.25 µg/mL,1 µg/mL,> 32 µg/mL,0.25 µg/mL,,,
CC(CCCCCCCCC(=O)CCCCCCCCCC(O)CO[C@@H]1O[C@H](CO)[C@@H](O)[C@H](O)[C@@H]1O)C(=O)C1=C(O)C(Cc2ccc(O)cc2)NC1=O (stereo partly drawn) [VIRGINEONE],8 µg/mL,8 µg/mL,8 µg/mL,4 µg/mL,8 µg/mL,> 32 µg/mL,> 32 µg/mL,16 µg/mL,16 µg/mL,8 µg/mL,40%,inactive,100%
